High-throughput results as filed in PubChem BioAssay.
Shown are actives, neighbours in structure and some others; about 1.3% of the full set was active somewhere.
aDG glyco act: alpha-DG glycosylation activation. Pro5-aDG cells, alpha-DG glycosylation AlphaScreen (IIH6); 0% Pro5, 100% B10-LARGE cell signal. activation, % at 10 µM. 360,000 tested, 0.22% active. AID 624168;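 active = activation of at least 8% versus controls, or a plate z-score of at least 8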;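 also: Pro5 are CHO cells carrying HIG-tagged alpha-DG that lacks glycosylation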
Tn6 DDE FP: inhibitors of Tn6 peptide binding to human fibrin DD(E) | P02675 | AID 720509 | 370,000 tested, 0.21% active | inhibition, % at 8.3 µM | Fibrin DD(E) TRITC-Tn6 fluorescence polarization displacement;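 active = inhibition above a per-campaign cutoff: mean of compounds within control limits plus 3 SD, cut at about 15% in these data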;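 also: 0% = median of all compound wells on the plate and 100% = blocking peptide control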
Target sequence (P02675 whole entry, looked up): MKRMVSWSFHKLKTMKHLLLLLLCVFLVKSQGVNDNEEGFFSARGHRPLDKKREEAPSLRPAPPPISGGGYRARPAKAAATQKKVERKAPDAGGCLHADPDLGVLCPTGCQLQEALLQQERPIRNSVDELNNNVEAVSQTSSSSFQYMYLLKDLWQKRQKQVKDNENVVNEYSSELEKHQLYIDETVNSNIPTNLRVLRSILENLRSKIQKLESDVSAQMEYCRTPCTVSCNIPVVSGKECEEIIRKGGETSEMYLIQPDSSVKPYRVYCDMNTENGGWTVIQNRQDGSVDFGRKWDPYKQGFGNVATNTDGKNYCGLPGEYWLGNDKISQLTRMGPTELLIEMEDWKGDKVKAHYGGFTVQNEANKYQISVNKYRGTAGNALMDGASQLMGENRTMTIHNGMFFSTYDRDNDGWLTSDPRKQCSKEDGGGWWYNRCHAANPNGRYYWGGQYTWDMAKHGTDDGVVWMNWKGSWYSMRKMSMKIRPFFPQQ
Tn7 DDE FP: DD(E)-Tn7 binding inhibition, primary FP screen | FP displacement of FITC-Tn7 peptide from fibrin DD(E); 0% = median of compound wells per plate | inhibition, % at 8.3 µM | 370,000 tested, 0.13% active | AID 720508;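 active = inhibition above the mean of compounds falling within the control limits plus 3 SD of them, cut at about 14% in these data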;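 also: 0% = plate median of compound wells and 100% = 10 µM Aha-Tn7 peptide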
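assay system = human clot-derived fibrin DD(E) complex | quantity = Fibrin-DD(E) at 2 µM final | timing = 10 min preincubation, 3 h with tracer, room temperature | signal = fluorescence polarization | measure = percent inhibition | benchmarks = high control wells with 10 µM unlabelled Aha-Tn7 peptide (full inhibition) | replicates = singlicate testing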
CendR NRP1 mod: NRP-1/CendR interaction modulation | 360,000 tested, 0.85% active | O14786 | inhibition, % at 25 µM | AID 602438 | FAM-RPARPAR peptide binding to NRP-1, fluorescence polarization;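 active = inhibition or corrected inhibition above about 18%, plus a signal ratio from 0.5 to 1.5, limit read from the data, passing the limit was not always enough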
The depositor's hits bear a star; / = no result shown; ! = a repeat was not active.

SMILES | aDG glyco act | Tn6 DDE FP | Tn7 DDE FP | CendR NRP1 mod
CNC(=S)NNC(=O)c1sc2cc(C(F)(F)F)cnc2c1-c1ccccn1 | -0.1 | 7.3 | -3.5 | 23.1*
CC(=O)c1sc(NC(=O)CCCOc2ccc(Cl)cc2)nc1C | 0.3 | -2.7 | -6.5 | -0.4
Cc1nn(C)c(C)c1CN(C)S(=O)(=O)c1ccc2ccccc2c1 | 6.5* | -1.3 | -3.4 | -2.7
COc1cc(OC)cc(-c2csc(N3CCC(C(N)=O)CC3)n2)c1 | / | 2.0 | -2.6 | /
CCCCn1c(N)c(N(CCOC)C(=O)C2CCN(S(=O)(=O)c3ccc(C)cc3)CC2)c(=O)[nH]c1=O | -0.3 | -1.7 | 2.2 | -6.7
O=C1C(C=NCCN2CCOCC2)=C(O)c2ccccc21 | 0.2 | 5.4 | 6.7 | 27.2*
CCCCc1c(-c2ccccc2OC)ncn1C1CCCCC1 | / | 0.7 | 7.9 | /
CC(C)CN1C(=O)[C@@]2(CC(=O)N(C)C2c2ccccc2)c2cc(-n3cc(CO)nn3)ccc21 (some centres not stated) | / | 9.2 | -0.9 | /
Cc1ccc(NC(=O)Cc2nnc(SCC(=O)Nc3nncs3)n2C)c(C)c1 | -0.2 | -1.6 | 3.8 | -5.9
O=C(Cc1ccc(F)cc1)N1CCN=C1SCc1ccc([N+](=O)[O-])cc1 | 0.0 | -5.8 | 0.4 | 21.8*
O=C(Cn1c(-c2ccccc2Cl)nc2ccccc21)Nc1cccc(Cl)c1 | -0.2 | 4.6 | -4.9 | 21.2*
C[C@H](CO)N1C[C@H](C)[C@@H](CN(C)C(=O)Nc2ccc(C(F)(F)F)cc2)Oc2c(NS(=O)(=O)c3ccc(F)cc3)cccc2C1=O | 0.2 | -11.2 | 0.7 | -9.4
COc1ccc(CN(C)CC(=O)Nc2ccccc2C(=O)NC2CC2)cc1 | -0.1 | 1.4 | 5.0 | -12.4
CCCCC[n+]1ccn(C2=C([O-])c3ccccc3C(=O)/C2=N\S(=O)(=O)c2ccc(Br)cc2)c1 | 5.8* | 2.7 | -2.2 | 13.4
O=C(O)/C=C/C(=O)Nc1ccc(OCc2ccccc2)cc1 | -0.1 | 0.5 | 0.6 | 22.1*
Cc1ccccc1NS(=O)(=O)c1c(C(=O)N2CCCCCC2)c(C)n(C)c1C | 0.0 | -3.2 | -6.2 | 12.3
COc1cc(C(CCN2CCCC(C)C2)c2c(OC)cc(OC)c3c2OC(=O)CC3c2ccc(N(C)C)cc2)cc(OC)c1OC (configuration not stated) | 0.3 | / | / | 1.2
COc1ccccc1C(=O)Nc1onc(C)c1C#N | 0.1 | -2.9 | -1.2 | 19.8*
O=C(Cc1ccccc1)NCCn1ccc2ccccc21 | -0.2 | 7.0 | 5.9 | 1.8
Cn1c(=O)c2[nH]c(COc3ccccc3)nc2n(C)c1=O | -0.1 | -4.2 | -1.9 | 31.7*
Cc1cccc(OCCCn2ccnc2)c1 | -0.4 | -1.2 | -3.0 | 11.0
CN(Cc1ccc(F)cc1)C(=O)c1cccc(OCc2ccccc2)c1 | 0.1 | -2.9 | -7.1 | 5.0
Nc1nc(-c2ccco2)nn1S(=O)(=O)c1ccccc1 | 0.1 | 4.7 | 4.6 | -4.4
COc1ccc(NC(=S)N(Cc2cccc(Br)c2)CC2CCC(C(=O)O)CC2)cc1 (configuration not stated) | -0.3 | -2.0 | 1.3 | 9.6
O=C(CSc1nnc(-c2cccnc2)n1-c1ccc(Cl)cc1)c1ccc2ccccc2c1 | / | 0.8 | -7.3 | /
SMILES | aDG glyco act | Tn6 DDE FP | Tn7 DDE FP | CendR NRP1 mod
O=C(NCc1ccccc1)[C@@H]1CCCN1C(=O)[C@H]1CCCN1C(=O)N1CCCCC1 | / | -1.0 | -2.4 | /
Fc1ccc(CNC(=S)NC2CCCC2)cc1 | 0.7 | 1.1 | -3.3 | 32.0*
O=C1c2ccccc2C(=O)c2c(/C=C/N3CCCCC3)ccnc21 | 2.3 | 7.8 | -2.9 | 79.8*
COC/C=C/C1=CC2=CC(=O)C(C)(OC(=O)c3cnc4ccccc4n3)C(=O)C2=CN1CCOC (configuration not stated) | 0.1 | 6.2 | 0.2 | 32.1*
COC(=O)c1ccsc1NS(C)(=O)=O | / | -0.2 | 1.6 | /
Cc1ccc(C(=O)N/C(=C\c2ccc(-c3ccccc3[N+](=O)[O-])o2)C(=O)NCCCN2CCOCC2)cc1 | 2.3 | -2.3 | 3.6 | 26.1*
COc1cccc(N2[C@@H](CC(C)=O)c3cc(C(F)(F)F)ccc3S2(=O)=O)c1 | 0.0 | 0.1 | -0.7 | -2.6
NC(=O)C1CCN(C(=O)COc2ccc3c(c2)oc(=O)c2ccccc23)CC1 | 0.0 | -6.5 | -7.9 | 12.2
Cc1cc(C)c(CN2CCN(C(=O)Cn3cc(C)c(=O)[nH]c3=O)CC2)c(C)c1 | / | 4.1 | 3.5 | /
Cc1cc(C)n2nc(C(=O)OCC(=O)Nc3cc(S(=O)(=O)N4CCOCC4)ccc3Cl)nc2n1 | 0.1 | -2.8 | 0.8 | -1.0
CC(=O)Nc1cc([N+](=O)[O-])ccc1OCc1ccccc1 | 0.2 | -0.8 | 5.1 | -13.6
O=C(NCc1ccc(F)cc1)C1CCCN(S(=O)(=O)c2ccc(Br)s2)C1 (configuration not stated) | 0.8 | 0.4 | 3.0 | -0.7
CCN(CC)C(=O)[C@H]1C[C@H](CC(=O)NC(C)(C)C)C(=O)N2CCc3c([nH]c4cc(CCC(=O)N(C)C)ccc34)[C@]12C | 0.3 | 6.3 | -3.7 | 0.1
Cc1nn(C)c(C)c1CN(C)S(=O)(=O)c1ccc(F)cc1 | 0.5 | -1.8 | -1.2 | 3.3
COC(=O)c1cccc(NC(=O)c2cccc(OC)c2)c1 | 0.1 | 1.1 | 0.7 | 23.1*
CCOC(=O)C1=CCN(S(=O)(=O)c2ccc([N+](=O)[O-])cc2)C1c1ccc(C)cc1 (configuration not stated) | / | 9.0 | -2.0 | /
O=C(CNc1cccc2ccccc12)N/N=C/c1ccc([N+](=O)[O-])o1 | 8.2* | -4.3 | 0.3 | 17.8
CCC(c1nnnn1-c1ccc(OC)cc1)N1CCN(C/C=C/c2ccccc2)CC1 (configuration not stated) | -0.3 | -3.0 | -1.4 | 4.4
CN1c2ccccc2C(C)(C)C12CC(c1ccc(S(=O)(=O)N3CCCCC3)cc1)=NO2 (configuration not stated) | 0.4 | 4.9 | -7.0 | 19.3*
Cc1ccc(S(=O)(=O)N(C(=O)c2ccco2)c2cc3sc(=O)oc3c3ccccc23)cc1 | 6.6* | -16.5 | -1.3 | 8.0
CC(C)CN(CC(C)C)c1nn[nH]n1 | 0.0 | -1.9 | 3.7 | -0.4
CC(=O)N1CCc2cc(S(=O)(=O)N3CCCCC3C)ccc21 (configuration not stated) | -0.1 | 6.7 | 0.7 | 34.6*
COc1ccc(OC)c(NC(=O)Nc2ccc(O)c3ccccc23)c1 | 1.0 | -4.3 | 6.8 | 25.2*
CCC(=O)Nc1ccc(Cl)cc1C(=O)c1ccc[nH]1 | / | -3.0 | 1.9 | /
CCNC(=O)C1CCCN(C(=O)c2cccs2)CC1 (configuration not stated) | -0.2 | 1.6 | -1.9 | 3.5
SMILES | aDG glyco act | Tn6 DDE FP | Tn7 DDE FP | CendR NRP1 mod
O=C(NCc1ccc(F)cc1)C1CCN(S(=O)(=O)c2ccc(Br)s2)CC1 | 0.1 | 2.3 | -5.4 | 30.0*
O=[N+]([O-])c1cc([N+](=O)[O-])c2nonc2c1Nc1ccccc1O | 1.9 | 6.8 | 2.7 | -11.6
COCCCNc1c2c3c(cccc3[nH]c1=O)C(=O)c1ccccc1-2 | -0.1 | 85.8* | 5.8 | 144.7
CC(Nc1cccc2ccccc12)C(=O)N/N=C/c1ccccn1 (configuration not stated) | 0.5 | 3.5 | 0.7 | 39.7*
O=C(NCc1ccco1)C1CC(c2ccc(C(F)(F)F)cc2)=NO1 (configuration not stated) | 0.0 | -4.7 | -7.7 | 31.4*
C[C@@H](NC(=O)c1nc[nH]c1C(=O)NC1CCN(C(=O)OC(C)(C)C)CC1)c1ccccc1 | 0.3 | 8.0 | 4.9 | 22.4*
